Converted amounts (≈) assume the structure as drawn.
Legend:
[1] = target: T1, Phosphoethanolamine/phosphocholine phosphatase (Homo sapiens, UniProt Q8TCT1); test: Inhibition of PHOSPHO1 phosphoethanolamine activity (unknown origin) assessed as amount of inorganic phosphate release after 30 mins
T1 sequence (Q8TCT1 whole entry): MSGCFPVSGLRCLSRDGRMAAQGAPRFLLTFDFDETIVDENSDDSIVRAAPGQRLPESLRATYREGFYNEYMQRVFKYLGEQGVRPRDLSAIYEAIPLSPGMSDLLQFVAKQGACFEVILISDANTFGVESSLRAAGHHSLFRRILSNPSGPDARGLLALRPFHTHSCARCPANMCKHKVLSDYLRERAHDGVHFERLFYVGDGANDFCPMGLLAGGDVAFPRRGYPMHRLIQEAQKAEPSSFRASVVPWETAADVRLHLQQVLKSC

Phosphomannomutase 2 = target: T2, Phosphomannomutase 2 (Homo sapiens, UniProt O15305); test: Inhibition of PMM2 (unknown origin)
T2 sequence (O15305 whole entry): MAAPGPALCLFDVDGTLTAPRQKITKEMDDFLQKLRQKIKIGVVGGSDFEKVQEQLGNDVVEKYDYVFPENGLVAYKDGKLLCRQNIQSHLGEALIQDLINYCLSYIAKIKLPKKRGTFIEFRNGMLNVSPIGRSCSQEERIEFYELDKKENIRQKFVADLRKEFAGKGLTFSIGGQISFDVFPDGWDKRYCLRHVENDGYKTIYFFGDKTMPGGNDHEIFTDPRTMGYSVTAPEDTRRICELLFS

[2] = Aqueous solubility of the compound in pH 5 pION buffer by UV kinetic solubility method; assay type: physicochemical
Outline: (§1)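 Kinetic solubility in pION's buffer at pH 5.0, 6.2 or 7.4, reported in µg/ml. Part of an in vitro ADME panel.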

[3] = Aqueous solubility of the compound in pH 6.2 pION buffer by UV kinetic solubility method; assay type: physicochemical; outline: as §1
[4] = Aqueous solubility of the compound in pH 7.4 pION buffer by UV kinetic solubility method; assay type: physicochemical; outline: as §1
[5] = Permeability of the compound at donor pH 5.0 and acceptor pH 7.4 by PAMPA; assay type: ADME
Outline: (§2)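 PAMPA with the acceptor compartment at pH 7.4 and the donor at pH 5.0, 6.2 or 7.4. Permeability reported as ×10^-6 cm/s. Part of an in vitro ADME panel.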

[6] = Permeability of the compound at donor pH 6.2 and acceptor pH 7.4 by PAMPA; assay type: ADME; outline: as §2
[7] = Permeability of the compound at donor pH 7.4 and acceptor pH 7.4 by PAMPA; assay type: ADME; outline: as §2
[8] = Plasma protein binding in human at 1 uM by LC-MS analysis; assay type: ADME, cell-free; conditions: read-out: PPB (converted)
Outline: (§3)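 Read-out was % of compound bound in human or mouse plasma, each tested at 1 µM and 10 µM.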

[9] = Plasma protein binding in human at 10 uM by LC-MS analysis; assay type: ADME, cell-free; conditions: read-out: PPB (converted); outline: as §3
[10] = Plasma protein binding in mouse at 1 uM by LC-MS analysis; assay type: ADME, cell-free; conditions: read-out: PPB (converted); outline: as §3
[11] = Plasma protein binding in mouse at 10 uM by LC-MS analysis; assay type: ADME, cell-free; conditions: read-out: PPB (converted); outline: as §3
[12] = Cytotoxicity against human Fa2N-4 cells after 24 hrs by ATP-lite 1-step assay; assay type: cell-based; conditions: fa2n-4, 24 h, read-out: LC50 (the source's name)
[13] = Metabolic stability in human plasma assessed as compound remaining at 1 x pH7.4 PBS measured at 3 hrs by LC-MS/MS analysis; assay type: ADME, cell-free; conditions: pH 7.4, read-out: Stability
Outline: (§4)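 Stability of each analogue was reported as % of compound remaining. For liver microsomes this was after 1 hr, with runs with and without NADPH. For plasma this was after 3 hrs in plasma mixed 1:1 with 1× PBS, pH 7.4. Both human and mouse matrices were used.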

[14] = Metabolic stability in human plasma assessed as compound remaining at 1:1 1 x pH7.4 PBS measured at 3 hrs by LC-MS/MS analysis; assay type: ADME, cell-free; conditions: pH 7.4, read-out: Stability; outline: as §4
[15] = Metabolic stability in mouse plasma assessed as compound remaining at 1 x pH7.4 PBS measured at 3 hrs by LC-MS/MS analysis; assay type: ADME, cell-free; conditions: pH 7.4, read-out: Stability; outline: as §4
[16] = Metabolic stability in mouse plasma assessed as compound remaining at 1:1 1 x pH7.4 PBS measured at 3 hrs by LC-MS/MS analysis; assay type: ADME, cell-free; conditions: pH 7.4, read-out: Stability; outline: as §4
[17] = Metabolic stability in human liver microsomes measured at 1 uM after 1 hr at pH 7.4 by LC-MS/MS analysis; assay type: ADME; conditions: read-out: Stability; outline: as §4
[18] = Metabolic stability in human liver microsomes measured at 1 uM after 1 hr at pH 7.4 by LC-MS/MS analysis in absence of NADPH; assay type: ADME; conditions: read-out: Stability; outline: as §4
[19] = Metabolic stability in mouse liver microsomes measured at 1 uM after 1 hr at pH 7.4 by LC-MS/MS analysis; assay type: ADME; conditions: read-out: Stability; outline: as §4
[20] = Metabolic stability in mouse liver microsomes measured at 1 uM after 1 hr at pH 7.4 by LC-MS/MS analysis in absence of NADPH; assay type: ADME; conditions: read-out: Stability; outline: as §4
[21] = target: T3, Mannose-6-phosphate isomerase (Homo sapiens, UniProt P34949); test: Inhibition of phosphomannose isomerase (unknown origin)
T3 sequence (P34949 whole entry): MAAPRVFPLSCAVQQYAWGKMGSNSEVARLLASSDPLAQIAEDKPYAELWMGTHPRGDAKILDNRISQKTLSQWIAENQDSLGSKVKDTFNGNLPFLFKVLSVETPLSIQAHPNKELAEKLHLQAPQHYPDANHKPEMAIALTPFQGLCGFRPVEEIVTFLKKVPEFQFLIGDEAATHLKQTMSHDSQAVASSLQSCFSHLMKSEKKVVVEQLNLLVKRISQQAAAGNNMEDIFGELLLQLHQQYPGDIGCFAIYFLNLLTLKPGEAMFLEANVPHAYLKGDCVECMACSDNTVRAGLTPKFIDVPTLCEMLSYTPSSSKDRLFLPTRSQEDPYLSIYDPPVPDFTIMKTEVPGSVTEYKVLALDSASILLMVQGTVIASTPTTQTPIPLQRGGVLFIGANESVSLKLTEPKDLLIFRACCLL

## O=c1c2ccccc2sn1-c1cc(S(=O)(=O)N2CCOCC2)ccc1N1CCOCC1
[1]
  IC50: 1.2 µM

## Cc1ccc(C)c(-n2sc3ccccc3c2=O)c1
[1]
  IC50: 4 µM
Phosphomannomutase 2
  IC50: > 20 µM

## COc1ccc(-n2sc3cc(F)ccc3c2=O)cc1
[1]
  IC50: 6.7 µM
Phosphomannomutase 2
  IC50: > 10 µM

## COC(=O)c1cccc(-n2sc3ccccc3c2=O)c1
Phosphomannomutase 2
  IC50: 12 µM
[2]
  solubility kinetic: 12.6 µg/mL (≈ 44.2 µM)
[3]
  solubility kinetic: 18.9 µg/mL (≈ 66.2 µM)
[4]
  solubility kinetic: 20.8 µg/mL (≈ 72.9 µM)
[5]
  permeability: 1294 ×10⁻⁶ cm/s
[6]
  permeability: 1231 ×10⁻⁶ cm/s
[7]
  permeability: 1300 ×10⁻⁶ cm/s
[8]
  fraction unbound at 1 µM: 0.588
[9]
  fraction unbound at 10 µM: 0.427
[10]
  fraction unbound at 1 µM: 0.52
[11]
  fraction unbound at 10 µM: 0.624
[12]
  CC50: > 50 µM
[13]
  remaining at 3 h: 15.4%
[14]
  remaining at 3 h: 49.3%
[15]
  remaining at 3 h: 59.6%
[16]
  remaining at 3 h: 55.2%
[17]
  remaining at 1 h, 1 µM: 72.4%
[18]
  remaining at 1 h, 1 µM: 31.5%
[19]
  remaining at 1 h, 1 µM: 45.9%
[20]
  remaining at 1 h, 1 µM: 44.6%

## CN(C)S(=O)(=O)c1cccc(-n2sc3ccccc3c2=O)c1
[2]
  solubility kinetic: 23.4 µg/mL (≈ 70 µM)
[3]
  solubility kinetic: 24.6 µg/mL (≈ 73.6 µM)
[4]
  solubility kinetic: 23.8 µg/mL (≈ 71.2 µM)
[5]
  permeability: 781 ×10⁻⁶ cm/s
[6]
  permeability: 817 ×10⁻⁶ cm/s
[7]
  permeability: 777 ×10⁻⁶ cm/s
[9]
  fraction unbound at 10 µM: 0.435
[10]
  fraction unbound at 1 µM: 0.644
[11]
  fraction unbound at 10 µM: 0.659
[12]
  CC50: > 50 µM
[13]
  remaining at 3 h: 11.4%
[14]
  remaining at 3 h: 32.3%
[15]
  remaining at 3 h: 65.3%
[16]
  remaining at 3 h: 40%
[17]
  remaining at 1 h, 1 µM: 72.4%
[19]
  remaining at 1 h, 1 µM: 100%

## CCN(CC)S(=O)(=O)c1cccc(-n2sc3ccccc3c2=O)c1
[21]
  IC50: > 50 µM
Phosphomannomutase 2
  IC50: > 100 µM

## O=c1c2ccccc2sn1-c1cc(S(=O)(=O)N2CCOCC2)ccc1N1CCCC1
[1]
  IC50: 7.5 µM

## CN(C)c1ccc(-n2sc3ccccc3c2=O)cc1
[21]
  IC50: 8.4 µM
Phosphomannomutase 2
  IC50: > 30 µM

## CCOC(=O)c1ccc(-n2sc3ccccc3c2=O)cc1
[21]
  IC50: 23 µM
Phosphomannomutase 2
  IC50: > 50 µM

## Cc1cccc(-n2sc3cc(F)ccc3c2=O)c1C
[1]
  IC50: 4.7 µM
[21]
  IC50: 9.9 µM
Phosphomannomutase 2
  IC50: > 20 µM

## O=C(O)c1cccc(-n2sc3ccccc3c2=O)c1
[2]
  solubility kinetic: > 27 µg/mL
[3]
  solubility kinetic: > 27 µg/mL
[4]
  solubility kinetic: > 27 µg/mL
[5]
  permeability: 157 ×10⁻⁶ cm/s
[6]
  permeability: 18 ×10⁻⁶ cm/s
[7]
  permeability: < 4.4 ×10⁻⁶ cm/s
[9]
  fraction unbound at 10 µM: 0.406
[10]
  fraction unbound at 1 µM: 0.812
[11]
  fraction unbound at 10 µM: 0.699
[12]
  CC50: > 50 µM
[13]
  remaining at 3 h: 50.2%
[14]
  remaining at 3 h: 55.5%
[15]
  remaining at 3 h: 100%
[16]
  remaining at 3 h: 71.2%
[17]
  remaining at 1 h, 1 µM: 100%
[19]
  remaining at 1 h, 1 µM: 100%
